Reference: PubChem BioAssay
Active and inactive are the calls of the source.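 The calls were made as follows, unless noted: active = potentiation averaged over duplicate wells exceeding buffer-only control mean by more than 3 SD; inactive = the rest.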

Key:
[1] = thallium flux activation in parental CHO cells, counter-screen for KCNQ1 potentiator project (AID 493006;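 active = duplicate-averaged activation above buffer control mean plus 5 SD of those controls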); conditions: parental CHO-K1 cells, FluxOR thallium flux, at 10 µM; active compounds read high
In short: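 Material: parental CHO-K1 cells, FluxOR dye-loaded; Also added: Potassium/thallium depolarization pulse; Schedule: overnight 37 °C plating, 90 min dye, 20 min dark compound; Signal: kinetic FluxOR fluorescence, 10 s baseline, 110 s after stimulus.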

[2] = biological target: Potassium voltage-gated channel subfamily KQT member 1 (Homo sapiens) (UniProt P51787); assay: KCNQ1 potassium channel potentiators, confirmation, FluxOR thallium flux, CHO cells, duplicates (AID 493007); conditions: KCNQ1 cell line, FluxOR thallium flux fluorescence, at 10 µM; active compounds read high, % of reference activator effect, buffer zero;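 as to outcome: cells depolarized by a potassium plus thallium sulfate stimulus after compound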
In short: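 System: KCNQ1-expressing CHO cell line; technique: kinetic thallium influx fluorescence with FluxOR dye, 10 s baseline, 110 s post-stimulus; timing: dye 90 min then compound 20 min, both at room temperature; controls: buffer-only wells as 0% and R-L3 activator as 100%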

[3] = biological target: Potassium voltage-gated channel subfamily KQT member 2 (Rattus norvegicus) (UniProt O88943); assay: rat KCNQ2 channel potentiation, selectivity assay for KCNQ1 potentiator project, KCNQ2-CHO-K1 cells (AID 493009;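 active = mean duplicate potentiation above the buffer control mean plus 5 SD of buffer wells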;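 also: assay conditions were tuned for KCNQ1 rather than KCNQ2 modulators; signal is max minus min fluorescence divided by baseline after thallium stimulus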); conditions: FluxOR thallium flux fluorescence, at 10 µM; active compounds read high, scaled: buffer 0, activator control 100
[4] = biological target: Potassium voltage-gated channel subfamily KQT member 1 (Homo sapiens) (UniProt P51787); assay: KCNQ1 channel current potentiators, confirmation, orthogonal assay for KCNQ1 potentiator project, IonWorks patch clamp, KCNQ1-CHO cells (AID 493184;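 active = current rise at least 3 SD above the untreated control mean in each of two repeat wells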); conditions: automated patch clamp current, at 10 µM; active compounds read high
In short: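 Test system: KCNQ1-expressing CHO cells. Medium: pH 7.4 external bath. Probe or stimulus: voltage step from -90 mV holding to +40 mV, 2,000 ms. Compound: 10 µM final, single point. Detection: automated perforated-patch electrophysiology. Read-out: percent current increase versus pre-compound level. Repeats: two replicates.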

[5] = biological target: Potassium voltage-gated channel subfamily E member 1 (Homo sapiens) + Potassium voltage-gated channel subfamily KQT member 1 (Homo sapiens) (UniProt P15382+P51787); assay: KCNQ1/KCNE1 complex potentiators, confirmation, selectivity assay for KCNQ1 potentiator project, thallium flux, CHO-K1 KCNQ1/E1 cells (AID 493186;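 active = mean duplicate activation above the buffer control mean plus 5 SD of those controls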); conditions: FluxOR thallium flux, at 10 µM; active compounds read high
In short: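 Material: CHO-K1 cells with KCNQ1/E1 / Timing: dye 90 min, compound 20 min, room temperature / Technique: kinetic thallium-sensitive FluxOR dye fluorescence / Read-out: percent activation scaled between buffer and R-L3 ratio signals / Replicates: tested in duplicate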

Chain of Potassium voltage-gated channel subfamily KQT member 2 (Rattus norvegicus) (O88943 whole entry, looked up): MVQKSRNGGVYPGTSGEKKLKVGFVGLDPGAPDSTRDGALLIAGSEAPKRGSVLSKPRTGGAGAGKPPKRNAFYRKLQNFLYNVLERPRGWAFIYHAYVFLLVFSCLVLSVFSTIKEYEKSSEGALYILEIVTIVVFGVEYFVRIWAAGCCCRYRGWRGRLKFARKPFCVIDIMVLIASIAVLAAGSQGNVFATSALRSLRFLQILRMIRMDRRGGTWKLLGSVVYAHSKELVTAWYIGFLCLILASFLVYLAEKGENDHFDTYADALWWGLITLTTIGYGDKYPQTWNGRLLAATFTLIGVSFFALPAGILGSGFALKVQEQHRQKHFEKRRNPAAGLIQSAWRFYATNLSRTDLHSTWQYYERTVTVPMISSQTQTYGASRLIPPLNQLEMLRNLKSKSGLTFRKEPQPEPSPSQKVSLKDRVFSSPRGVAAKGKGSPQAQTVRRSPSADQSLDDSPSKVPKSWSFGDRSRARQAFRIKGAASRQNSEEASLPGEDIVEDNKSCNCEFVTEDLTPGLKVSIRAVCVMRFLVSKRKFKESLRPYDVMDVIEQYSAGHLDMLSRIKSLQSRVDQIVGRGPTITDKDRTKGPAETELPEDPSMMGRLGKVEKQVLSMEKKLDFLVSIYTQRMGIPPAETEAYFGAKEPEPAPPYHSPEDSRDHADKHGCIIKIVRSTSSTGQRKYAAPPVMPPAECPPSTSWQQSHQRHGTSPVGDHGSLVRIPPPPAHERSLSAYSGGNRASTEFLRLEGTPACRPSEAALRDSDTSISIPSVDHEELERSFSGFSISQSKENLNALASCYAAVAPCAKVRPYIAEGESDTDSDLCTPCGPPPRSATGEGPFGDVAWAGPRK
Chain of Potassium voltage-gated channel subfamily E member 1 (Homo sapiens) + Potassium voltage-gated channel subfamily KQT member 1 (Homo sapiens) (P51787 whole entry, looked up): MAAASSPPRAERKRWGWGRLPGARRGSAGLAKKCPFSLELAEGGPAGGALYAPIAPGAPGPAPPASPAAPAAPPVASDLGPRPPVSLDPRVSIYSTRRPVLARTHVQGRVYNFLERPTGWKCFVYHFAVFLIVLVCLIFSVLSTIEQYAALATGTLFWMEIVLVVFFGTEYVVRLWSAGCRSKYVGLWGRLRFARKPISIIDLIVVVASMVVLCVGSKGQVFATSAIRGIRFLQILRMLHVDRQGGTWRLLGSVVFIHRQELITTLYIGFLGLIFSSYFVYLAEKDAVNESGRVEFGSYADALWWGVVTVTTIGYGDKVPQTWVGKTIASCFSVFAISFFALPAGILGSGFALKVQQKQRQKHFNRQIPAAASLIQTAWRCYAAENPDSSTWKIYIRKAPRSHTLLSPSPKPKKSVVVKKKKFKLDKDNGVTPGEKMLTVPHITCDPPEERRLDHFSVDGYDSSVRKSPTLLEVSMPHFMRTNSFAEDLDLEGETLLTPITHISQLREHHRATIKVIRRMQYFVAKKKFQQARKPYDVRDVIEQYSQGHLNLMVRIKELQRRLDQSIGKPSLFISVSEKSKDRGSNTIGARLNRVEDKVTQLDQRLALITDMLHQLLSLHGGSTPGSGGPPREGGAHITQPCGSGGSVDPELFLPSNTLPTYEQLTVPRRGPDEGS
Chain of Potassium voltage-gated channel subfamily KQT member 1 (Homo sapiens) (P51787 whole entry, looked up): as above

COCCCN1C(=O)C(=O)/C(=C(/O)c2ccc(C)cc2)C1c1ccccc1 (stereo not given)
inactive: outcome [1] | outcome [2] | outcome [3] | outcome [4] | outcome [5]

Cc1ccc(C)c(N/C(N)=N/c2nc(C)cc(C)n2)c1
inactive: outcome [1] | outcome [2] | outcome [3] | outcome [4] | outcome [5]

CCN1CCN(C(c2ccccn2)c2c(NC(=O)c3ccccc3)sc(C)c2C)CC1 (stereo not given)
inactive: outcome [1] | outcome [2] | outcome [3] | outcome [4] | outcome [5]

CCOC(=O)c1ccc(N2C(=O)C3ON(c4ccccc4)C(c4ccco4)C3C2=O)cc1 (stereo not given)
inactive: outcome [1] | outcome [2] | outcome [3] | outcome [4] | outcome [5]

CCOC(=O)SC1=N/C(=C\c2ccc(N(C)C)cc2)C(=O)S1
inactive: outcome [1] | outcome [2] | outcome [3] | outcome [4]
active: activation [5] 15.3%

CCCCS(=O)(=O)/C=C\C=C/S(=O)(=O)CCCC
inactive: outcome [1] | outcome [2] | outcome [3] | outcome [4] | outcome [5]

Cn1c(=O)c2c(ncn2CC(=O)N/N=C/C(Cl)=C/c2ccccc2)n(C)c1=O
inactive: outcome [1] | outcome [2] | outcome [3] | outcome [4] | outcome [5]

S=c1[nH]nc(-c2ccco2)n1/N=C/c1ccc(Br)s1
inactive: outcome [1] | outcome [2] | outcome [3] | outcome [4] | outcome [5]

COc1cc(C(=O)CCN2CCC(c3ccccc3)C2)cc(OC)c1OC (stereo not given)
inactive: outcome [1] | outcome [2] | outcome [3] | outcome [4] | outcome [5]

CCCCn1c(=O)[nH]c(=O)c2c1nc(Cn1ncc(Cl)c(Cl)c1=O)n2CCC
inactive: outcome [1] | outcome [2] | outcome [3] | outcome [4] | outcome [5]

CCCn1c(=O)c(C(=O)NNC(=O)c2ccc(Cl)cc2Cl)c(O)c2ccccc21
active: potentiation [2] 30% | potentiation [3] 154%
inactive: outcome [1] | outcome [4] | outcome [5]

Cc1cccc(C(=O)NC(=S)NNC(=O)COc2c(C)cccc2C)c1
active: potentiation [2] 29.5% | potentiation [3] 176%
inactive: outcome [1] | outcome [4] | outcome [5]

CCOC(=O)c1cnn(-c2nc(SC)nc3sc4c(c23)CCCC4)c1N
active: potentiation [2] 29.5% | potentiation [3] 142%
inactive: outcome [1] | outcome [4] | outcome [5]

COc1ccccc1NC(=O)CC1C(=O)NCCN1C(=O)Nc1ccc(Cl)c(Cl)c1 (stereo not given)
active: potentiation [2] 37.5% | potentiation [3] 157%
inactive: outcome [1] | outcome [4] | outcome [5]

N=c1sccn1CC(=O)Nc1ccc(S(=O)(=O)N2CCOCC2)cc1
inactive: outcome [1] | outcome [2] | outcome [3] | outcome [4] | outcome [5]

COC(=O)c1ccccc1NC(=S)NC(=O)c1ccc(C)cc1
inactive: outcome [1] | outcome [2] | outcome [3] | outcome [4] | outcome [5]

S=c1[nH]nc(COc2ccccc2)n1/N=C/c1ccc(Cl)cc1Cl
inactive: outcome [1] | outcome [2] | outcome [3] | outcome [4] | outcome [5]

N#Cc1ccc(Cl)cc1NC(=O)COC(=O)[C@H](CCC(N)=O)NC(=O)c1ccc(F)cc1
inactive: outcome [1] | outcome [2] | outcome [3] | outcome [4] | outcome [5]

C=CCSc1nc2c(c(=O)[nH]1)C(C(C)C)C(C#N)=C(N)O2 (stereo not given)
inactive: outcome [1] | outcome [2] | outcome [3] | outcome [4] | outcome [5]

O=C(NC1CCCC1)C(c1cccnc1)N(C(=O)c1csnn1)c1ccccc1 (stereo not given)
active: potentiation [2] 27%
inactive: outcome [1] | outcome [3] | outcome [4] | outcome [5]

NC(=O)CN1C(=O)NC2(CCOc3ccccc32)C1=O (stereo not given)
inactive: outcome [1] | outcome [2] | outcome [3] | outcome [4] | outcome [5]

CCOC(=O)C(Sc1nnc(-c2ccncc2)o1)C(C)=O (stereo not given)
inactive: outcome [1] | outcome [2] | outcome [3] | outcome [4] | outcome [5]

CC(Sc1nncs1)C(=O)NC1CCCCC1C (stereo not given)
inactive: outcome [1] | outcome [2] | outcome [3] | outcome [4] | outcome [5]

Cc1cc(C(=O)CCl)c(C)n1-c1cccc([N+](=O)[O-])c1
inactive: outcome [1] | outcome [2] | outcome [3] | outcome [4] | outcome [5]

Oc1ccc(Br)cc1C=Nc1ccc(Cl)cc1
inactive: outcome [1] | outcome [2] | outcome [3] | outcome [4] | outcome [5]

COC(=O)CSc1nc(NC(C)C)nc(N(C)C)n1
inactive: outcome [1] | outcome [2] | outcome [3] | outcome [4] | outcome [5]

CC(c1nccs1)N(C)C(=O)CCc1nnc(Cc2c[nH]c3ccccc23)o1 (stereo not given)
inactive: outcome [1] | outcome [2] | outcome [3] | outcome [4] | outcome [5]

CC(=C/c1ccccc1)/C=N/n1c(-c2ccco2)n[nH]c1=S
inactive: outcome [1] | outcome [2] | outcome [3] | outcome [4] | outcome [5]

Cc1ccc(NC(=S)c2nc3ccccc3s2)cc1
active: potentiation [2] 32%
inactive: outcome [1] | outcome [3] | outcome [4] | outcome [5]

O=C(Nc1cccnc1)NC1CCCCC1
inactive: outcome [1] | outcome [2] | outcome [3] | outcome [4] | outcome [5]

CC(C1CC2CCC1C2)n1c(-c2ccco2)n[nH]c1=S (stereo not given)
inactive: outcome [1] | outcome [2] | outcome [3] | outcome [4] | outcome [5]

O=c1c2ccccc2[nH]c(=S)n1C1CCCCC1
inactive: outcome [1] | outcome [2] | outcome [3] | outcome [4] | outcome [5]

COc1ccc(CC(=O)NC(=S)Nc2cccc(C)c2)cc1
inactive: outcome [1] | outcome [2] | outcome [3] | outcome [4] | outcome [5]

CC1(C)CC(N=c2cc(-c3ccccc3)oc3ccc(Cl)cc23)CC(C)(C)N1
inactive: outcome [1] | outcome [2] | outcome [3] | outcome [4] | outcome [5]

COc1ccc(-c2nnc(NC(=O)c3ccc(S(=O)(=O)N4CCCc5ccccc54)cc3)o2)cc1
inactive: outcome [1] | outcome [2] | outcome [3] | outcome [4] | outcome [5]

NC(=Nc1ccc(Cl)cc1)c1ccccc1
inactive: outcome [1] | outcome [2] | outcome [3] | outcome [4] | outcome [5]

S=C(NCCc1ccccc1)N1CCn2cccc2C1c1cccnc1 (stereo not given)
inactive: outcome [1] | outcome [3] | outcome [4] | outcome [5]
active: potentiation [2] 18.5%

CN(C)CCNc1ncnc2c1sc1nc(N3CCOCC3)c3c(c12)CC(C)(C)SC3
inactive: outcome [1] | outcome [2] | outcome [3] | outcome [4] | outcome [5]

S=c1[nH]c(-c2ccccc2)cn1/N=C/c1ccc(Br)cc1
inactive: outcome [1] | outcome [2] | outcome [3] | outcome [4] | outcome [5]

CC1Oc2ccccc2N(CC(=O)N2CCCCCC2)C1=O (stereo not given)
active: potentiation [2] 27.5%
inactive: outcome [1] | outcome [3] | outcome [4] | outcome [5]

Cc1ccc(-c2ccc(/C=C3\C(=O)ON=C3c3ccccc3)o2)c([N+](=O)[O-])c1
inactive: outcome [1] | outcome [3] | outcome [4] | outcome [5]
active: potentiation [2] 29%

COc1cccc(-c2nc(=S)c3c(o2)CCCC3)c1
inactive: outcome [1] | outcome [2] | outcome [3] | outcome [4] | outcome [5]

O=C(N/C(=C\c1ccc([N+](=O)[O-])cc1)C(=O)N1CCCCC1)c1ccco1
inactive: outcome [1] | outcome [2] | outcome [3] | outcome [4] | outcome [5]

Cc1cc(-c2cccnc2)c(C#N)c(SCC#N)n1
inactive: outcome [1] | outcome [2] | outcome [3] | outcome [4] | outcome [5]

CNC(=O)CC1C(=O)N(c2ccc(Cl)cc2)C(=S)N1CCc1ccc(OC)c(OC)c1 (stereo not given)
inactive: outcome [1] | outcome [2] | outcome [3] | outcome [4] | outcome [5]

COc1cc(OC)c(-n2cc(-c3ccc(Cl)cc3)[nH]c2=O)cc1Cl
inactive: outcome [1] | outcome [2] | outcome [3] | outcome [4] | outcome [5]

Cc1cc(C)cc(-n2c(C)cc(/C=C3\C(=N)N4N=C(CC(C)C)SC4=NC3=O)c2C)c1
inactive: outcome [1] | outcome [3] | outcome [4] | outcome [5]
active: potentiation [2] 21.5%

COc1cc(OC)cc(C(=O)N2CC(=O)Nc3ccccc32)c1
inactive: outcome [1] | outcome [2] | outcome [3] | outcome [4] | outcome [5]

Cc1ccc(CNc2nc3c([nH]2)c(=O)n(C)c(=O)n3C)cc1
inactive: outcome [1] | outcome [2] | outcome [3] | outcome [4] | outcome [5]

Cn1nnc(NC(=O)C(c2ccccc2)c2ccccc2)n1
inactive: outcome [1] | outcome [2] | outcome [3] | outcome [4] | outcome [5]

CCOC(=O)c1cccc(NC(=O)CCc2nnc3ccc(N4CCCCC4)nn23)c1
inactive: outcome [1] | outcome [2] | outcome [3] | outcome [4] | outcome [5]

Cc1nc2c3cc(F)ccc3n(CCN3CCCCC3)c2s1
inactive: outcome [1] | outcome [3] | outcome [4] | outcome [5]
active: potentiation [2] 35%

S=c1[nH]cnc2scc(-c3ccc(Br)cc3)c12
inactive: outcome [1] | outcome [4] | outcome [5]
active: potentiation [2] 32.5% | potentiation [3] 147%

CCC(C)N(C(=O)COC(=O)c1cc([N+](=O)[O-])ccc1N1CCOCC1)C1CCS(=O)(=O)C1 (stereo not given)
inactive: outcome [1] | outcome [2] | outcome [3] | outcome [4] | outcome [5]

O=C(CSc1nnc(-c2ccccn2)n1-c1ccc(Cl)cc1)Nc1ccc2c(c1)OCO2
inactive: outcome [1] | outcome [2] | outcome [3] | outcome [4] | outcome [5]

CCOc1ccc(NC(=O)c2ccc(N)cc2)cc1
inactive: outcome [1] | outcome [2] | outcome [3] | outcome [4] | outcome [5]

COc1c(Br)cc(/C=N/n2c(-c3ccccc3)n[nH]c2=S)c(O)c1Br
inactive: outcome [1] | outcome [2] | outcome [3] | outcome [4] | outcome [5]

COc1ccc(C(=O)NC(=S)N(C)C2CCCCC2)cc1Br
inactive: outcome [1] | outcome [2] | outcome [3] | outcome [4] | outcome [5]

O=C(NC(=S)Nc1nc2c(s1)CCCC2)c1ccccc1
active: potentiation [2] 26%
inactive: outcome [1] | outcome [3] | outcome [4] | outcome [5]

NNc1nc2c(F)cc(F)cc2s1
inactive: outcome [1] | outcome [2] | outcome [3] | outcome [4] | outcome [5]
